Data: ChEMBL document CHEMBL1821590, “Novel dihydropyrimidines and its pyrazole derivatives: synthesis and pharmacological screening” (Eur J Med Chem, 2011)
≈ marks a conversion by molar mass, not a printed value.

Columns and labels:
Type in all cases: functional
Aspergillus niger [1] = assay: Antimicrobial activity against Aspergillus niger at 25 ug/ml by paper disc method; details: read-out: IZ
Outline: (§1)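 Paper disc method against A. niger and C. albicans, with compounds at 25, 50 and 100 µg/mL. Amphotericin-B as standard.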

Aspergillus niger [2] = assay: Antimicrobial activity against Aspergillus niger at 50 ug/ml by paper disc method; details: read-out: IZ; outline: as §1
Candida albicans [3] = assay: Antimicrobial activity against Candida albicans at 100 ug/ml by paper disc method; details: read-out: IZ; outline: as §1
Candida albicans [4] = assay: Antimicrobial activity against Candida albicans at 50 ug/ml by paper disc method; details: read-out: IZ; outline: as §1
Aspergillus niger [5] = assay: Antimicrobial activity against Aspergillus niger at 100 ug/ml by paper disc method; details: read-out: IZ; outline: as §1
Candida albicans [6] = assay: Antimicrobial activity against Candida albicans at 25 ug/ml by paper disc method; details: read-out: IZ; outline: as §1
Escherichia coli [7] = assay: Antimicrobial activity against Escherichia coli at 50 ug/ml by agar plate diffusion technique; details: read-out: IZ
Outline: (§2)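 Agar plate diffusion against E. coli, P. aeruginosa, S. aureus and B. subtilis, with compounds at 25, 50 and 100 µg/mL. Streptomycin as standard.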

Escherichia coli [8] = assay: Antimicrobial activity against Escherichia coli at 25 ug/ml by agar plate diffusion technique; details: read-out: IZ; outline: as §2
[9] = Antioxidant activity assessed as hydrogen peroxide scavenging activity after 10 mins
Outline: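 H2O2 (20 mM) in PBS pH 7.4. 1 mL of sample or ascorbic acid in methanol (12.5–100 µg/mL) added to 2 mL H2O2 solution. A230 read after 10 min. % inhibition = [1 − (Vt/Vc)] × 100. Triplicate, averaged. IC50 derived from % inhibition across concentrations.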

Escherichia coli [10] = assay: Antimicrobial activity against Escherichia coli at 100 ug/ml by agar plate diffusion technique; details: read-out: IZ; outline: as §2
Pseudomonas aeruginosa [11] = assay: Antimicrobial activity against Pseudomonas aeruginosa at 25 ug/ml by agar plate diffusion technique; details: read-out: IZ; outline: as §2
[12] = Antioxidant activity assessed as potassium ferricyanide ion reducing power after 20 mins
Outline: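 Oyaizu method. Samples or ascorbic acid in DMF (12.5–100 µg/mL) mixed with 0.2 M phosphate buffer pH 6.6 and 1% potassium ferricyanide, 20 min at 50 °C. 10% TCA added, centrifuged. Supernatant mixed with water and 0.1% FeCl3, read at 700 nm. % = [(Vt/Vc) − 1] × 100. IC50 derived.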

Metaphire posthuma [13] = assay: Anthelmintic activity against Pheretima posthuma assessed as time taken for complete parasite paralysis at 0.2% w/v
Outline: (§3)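 Earthworms (Pheretima posthuma) exposed to test solutions at 0.1, 0.2 and 0.5% w/v; time in minutes to complete paralysis (worms motionless) recorded. Albendazole as standard. Mean of three determinations ± S.D.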

Bacillus subtilis [14] = assay: Antimicrobial activity against Bacillus subtilis at 25 ug/ml by agar plate diffusion technique; details: read-out: IZ; outline: as §2
Metaphire posthuma [15] = assay: Anthelmintic activity against Pheretima posthuma assessed as time taken for parasite death at 0.2% w/v
Outline: (§4)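 Earthworms (Pheretima posthuma, spelled Perituma posthuma in text) exposed to test compounds at 0.1, 0.2 and 0.5% w/v. Albendazole served as standard, with an untreated control. Paralysis was recorded as the time until worms became motionless, then time to death was recorded, in minutes. Each value is the mean of three determinations with S.D.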

[16] = Antioxidant activity assessed as inhibition of lipid peroxidation using egg lecithin liposomes incubated for 1 hr
Outline: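 Egg lecithin (3 mg/mL, phosphate buffer pH 7.4) sonicated 10 min to form liposomes. Sample or ascorbic acid (12.5–100 µg/mL) added. Peroxidation induced with FeCl3 and L-ascorbic acid, 1 h at 37 °C. Stopped with HCl/TCA/TBA/BHA, boiled 15 min, centrifuged, supernatant read at 532 nm. Triplicate. % inhibition vs control. IC50 derived.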

Pseudomonas aeruginosa [17] = assay: Antimicrobial activity against Pseudomonas aeruginosa at 50 ug/ml by agar plate diffusion technique; details: read-out: IZ; outline: as §2
[18] = Antiinflammatory activity assessed as inhibition of albumin denaturation at 100 ug/ml by UV-visible spectrophotometry
Outline: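 Compounds dissolved in minimal DMF, diluted in PBS pH 7.4 (final DMF <2.5%). 1 mL test solution (100 µg/mL) plus 1 mL 1% albumin in PBS, 15 min at 27 ± 1 °C, then heated 10 min at 60 ± 1 °C. After cooling, turbidity read at 660 nm. % inhibition = [(Vt/Vc) − 1] × 100 against a no-drug control. Triplicate, averaged. Diclofenac standard.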

Metaphire posthuma [19] = assay: Anthelmintic activity against Pheretima posthuma assessed as time taken for complete parasite paralysis at 0.1% w/v; outline: as §3
[20] = Antioxidant activity assessed as nitric oxide radical scavenging activity after 150 mins
Outline: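 10 mM sodium nitroprusside (4 mL), PBS pH 7.4 (1 mL) and sample or ascorbic acid in DMSO (1 mL, 12.5–100 µg/mL), incubated 150 min at 25 °C. Nitrite detected with sulphanilic acid (5 min) then naphthylethylenediamine (30 min, diffused light). Read at […]. Triplicate. % inhibition = [1 − (Vt/Vc)] × 100. IC50 derived from it.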

Bacillus subtilis [21] = assay: Antimicrobial activity against Bacillus subtilis at 50 ug/ml by agar plate diffusion technique; details: read-out: IZ; outline: as §2
Bacillus subtilis [22] = assay: Antimicrobial activity against Bacillus subtilis at 100 ug/ml by agar plate diffusion technique; details: read-out: IZ; outline: as §2
Metaphire posthuma [23] = assay: Anthelmintic activity against Pheretima posthuma assessed as time taken for parasite death at 0.5% w/v; outline: as §4
Metaphire posthuma [24] = assay: Anthelmintic activity against Pheretima posthuma assessed as time taken for complete parasite paralysis at 0.5% w/v; outline: as §3
Metaphire posthuma [25] = assay: Anthelmintic activity against Pheretima posthuma assessed as time taken for parasite death at 0.1% w/v; outline: as §4
Pseudomonas aeruginosa [26] = assay: Antimicrobial activity against Pseudomonas aeruginosa at 100 ug/ml by agar plate diffusion technique; details: read-out: IZ; outline: as §2
Staphylococcus aureus [27] = assay: Antimicrobial activity against Staphylococcus aureus at 100 ug/ml by agar plate diffusion technique; details: read-out: IZ; outline: as §2
Staphylococcus aureus [28] = assay: Antimicrobial activity against Staphylococcus aureus at 50 ug/ml by agar plate diffusion technique; details: read-out: IZ; outline: as §2
Staphylococcus aureus [29] = assay: Antimicrobial activity against Staphylococcus aureus at 25 ug/ml by agar plate diffusion technique; details: read-out: IZ; outline: as §2

## C[C@@H]1[C@H](O)[C@@H](C)/C=C/C=C/C=C/C=C/C=C/C=C/C=C/[C@H](O[C@@H]2O[C@H](C)[C@@H](O)[C@H](N)[C@@H]2O)C[C@@H]2O[C@](O)(C[C@@H](O)C[C@@H](O)[C@H](O)CC[C@@H](O)C[C@@H](O)CC(=O)O[C@H]1C)C[C@H](O)[C@H]2C(=O)O [AMPHOTERICIN B]
Aspergillus niger [1]
  zone of inhibition at 25 µg/mL: 14.9 mm
Aspergillus niger [2]
  zone of inhibition at 50 µg/mL: 17.1 mm
Candida albicans [3]
  zone of inhibition at 100 µg/mL: 23.1 mm
Candida albicans [4]
  zone of inhibition at 50 µg/mL: 15.3 mm
Aspergillus niger [5]
  zone of inhibition at 100 µg/mL: 26.1 mm
Candida albicans [6]
  zone of inhibition at 25 µg/mL: 12.9 mm

## CN(C)c1ccc(-c2nc(NN)n(C)c(=O)c2C#N)cc1
Aspergillus niger [1]
  zone of inhibition at 25 µg/mL: 7.14 mm
Aspergillus niger [2]
  zone of inhibition at 50 µg/mL: 9.48 mm
Escherichia coli [7]
  zone of inhibition at 50 µg/mL: 7.82 mm
Escherichia coli [8]
  zone of inhibition at 25 µg/mL: 5.74 mm
[9]
  IC50: 66 µg/mL (≈ 232 µM)
Escherichia coli [10]
  zone of inhibition at 100 µg/mL: 8.28 mm
Pseudomonas aeruginosa [11]
  zone of inhibition at 25 µg/mL: 5.78 mm
[12]
  IC50: 81 µg/mL (≈ 285 µM)
Metaphire posthuma [13]
  Time: 26.35 min
Bacillus subtilis [14]
  zone of inhibition at 25 µg/mL: 8.1 mm
Metaphire posthuma [15]
  Time: 46.44 min
[16]
  IC50: 63 µg/mL (≈ 222 µM)
Candida albicans [3]
  zone of inhibition at 100 µg/mL: 15.3 mm
Candida albicans [4]
  zone of inhibition at 50 µg/mL: 9 mm
Pseudomonas aeruginosa [17]
  zone of inhibition at 50 µg/mL: 6.27 mm
[18]
  inhibition: 12.6%
Aspergillus niger [5]
  zone of inhibition at 100 µg/mL: 15.8 mm
Metaphire posthuma [19]
  Time: 28.25 min
[20]
  IC50: 69 µg/mL (≈ 243 µM)
Bacillus subtilis [21]
  zone of inhibition at 50 µg/mL: 10.5 mm
Bacillus subtilis [22]
  zone of inhibition at 100 µg/mL: 14.5 mm
Metaphire posthuma [23]
  Time: 43.34 min
Candida albicans [6]
  zone of inhibition at 25 µg/mL: 9.14 mm
Metaphire posthuma [24]
  Time: 25.64 min
Metaphire posthuma [25]
  Time: 54.22 min
Pseudomonas aeruginosa [26]
  zone of inhibition at 100 µg/mL: 8.83 mm

## O=C(O)Cc1ccccc1Nc1c(Cl)cccc1Cl
[18]
  inhibition: 83.3%

## CCCSc1ccc2[nH]c(NC(=O)OC)nc2c1 [ALBENDAZOLE]
Metaphire posthuma [13]
  Time: 35.58 min
Metaphire posthuma [15]
  Time: 55.25 min
Metaphire posthuma [19]
  Time: 50.38 min
Metaphire posthuma [23]
  Time: 53.34 min
Metaphire posthuma [24]
  Time: 30.57 min
Metaphire posthuma [25]
  Time: 60.36 min

## Cn1c(NN)nc(-c2ccco2)c(C#N)c1=O
Aspergillus niger [1]
  zone of inhibition at 25 µg/mL: 9.82 mm
Aspergillus niger [2]
  zone of inhibition at 50 µg/mL: 10.1 mm
[9]
  IC50: 58 µg/mL (≈ 251 µM)
Staphylococcus aureus [27]
  zone of inhibition at 100 µg/mL: 12.2 mm
[12]
  IC50: 64 µg/mL (≈ 277 µM)
Metaphire posthuma [13]
  Time: 40.73 min
Bacillus subtilis [14]
  zone of inhibition at 25 µg/mL: 10.8 mm
Metaphire posthuma [15]
  Time: 57.48 min
[16]
  IC50: 78 µg/mL (≈ 337 µM)
Candida albicans [3]
  zone of inhibition at 100 µg/mL: 16 mm
Candida albicans [4]
  zone of inhibition at 50 µg/mL: 10.2 mm
[18]
  inhibition: 36.6%
Aspergillus niger [5]
  zone of inhibition at 100 µg/mL: 17.6 mm
Metaphire posthuma [19]
  Time: 43.73 min
[20]
  IC50: 65 µg/mL (≈ 281 µM)
Bacillus subtilis [21]
  zone of inhibition at 50 µg/mL: 13.3 mm
Bacillus subtilis [22]
  zone of inhibition at 100 µg/mL: 14.2 mm
Staphylococcus aureus [28]
  zone of inhibition at 50 µg/mL: 10.5 mm
Metaphire posthuma [23]
  Time: 50.98 min
Candida albicans [6]
  zone of inhibition at 25 µg/mL: 8.26 mm
Staphylococcus aureus [29]
  zone of inhibition at 25 µg/mL: 8.02 mm
Metaphire posthuma [24]
  Time: 37.52 min
Metaphire posthuma [25]
  Time: 61.58 min
